# According to ChEMBL document CHEMBL4680103, “In Vitro and in Vivo Anti-Trypanosoma cruzi Activity of New Arylamine Mannich Base-Type Derivatives” (J Med Chem, 2016):
# Calls of active or inactive are those of the source. The rule behind the calls is not given here.
# Tests used:
# [1] = Genotoxicity in Salmonella typhimurium TA100 at 0.03 to 2.25 ug/plate incubated for 48 hrs in presence of liver S9 fraction by Ames test; format: toxicity, subcellular; details: salmonella enterica subsp. enterica serovar typhimurium, s9, 48 h
# In short: (§1)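 Preincubation Ames assay. […] Top agar with trace histidine/biotin (0.05 mM each) was added and poured onto glucose minimal agar. Plates were incubated 48 h at 37 °C and His+ revertants counted. DMSO was the negative control, with strain-appropriate positive controls. Technical triplicates.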
# [2] = Genotoxicity in Salmonella typhimurium TA1537 at 0.03 to 2.25 ug/plate incubated for 48 hrs in absence of liver S9 fraction by Ames test; format: toxicity; details: salmonella enterica subsp. enterica serovar typhimurium, s9, 48 h; in short: as §1
# [3] = molecular target: T1, Superoxide dismutase [Cu-Zn] (Homo sapiens, UniProt P00441); assay: Inhibition of human erythrocyte CuZn-SOD at 100 uM by NBT dye based spectrophotometry
# In short: (§2)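 Fe-SOD source: Arequipa epimastigote homogenate (STE buffer pH 7.8, sonication, centrifugation, supernatant; protein by Bradford); CuZn-SOD was commercial human erythrocyte enzyme. Activity was measured as NBT reduction by superoxide in 50 mM potassium phosphate pH 7.8, with compounds at 5 concentrations (1–100 µM). A560 was read before and after 10 min under lamp light with stirring. Three rate determinations; Newman–Keuls test.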
# [4] = tested on: Trypanosoma cruzi; assay: Antitrypanosomal activity against Trypanosoma cruzi Arequipa trypomastigotes infected in BALB/c mouse assessed as reduction in splenomegaly by measuring weight percent of spleens […] at 100 mg/kg, po dosed on alternating days (7 to 15 days post infection) by PCR analysis (reference value: 1.603%); format: functional
# [5] = tested on: Trypanosoma cruzi; assay: Antitrypanosomal activity against Trypanosoma cruzi Arequipa trypomastigotes infected in BALB/c mouse assessed as reduction in parasitemia measured during acute phase (days 0 to 40 post infection) at 50 to 100 mg/kg, po dosed on alternating days (7 to 15 days post infection); format: functional, organism-based; details: dose 50-100 mg/kg
# In short: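 Female BALB/c mice (8–10 weeks, 25–30 g; groups of six) were infected i.p. with 5×10^5 Arequipa blood trypomastigotes. Dosing was oral, 50 or 100 mg/kg/day, on 5 alternating days (days 7–15 pi), alongside untreated and reference-drug groups. Parasitemia was counted in 5 µL mandibular-vein blood by Neubauer chamber through day 40 pi. Data are means ± SD of six mice.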
# [6] = tested on: Trypanosoma cruzi; assay: Antitrypanosomal activity against Trypanosoma cruzi Arequipa trypomastigotes infected in BALB/c mouse assessed as parasitemia re-activation level measured during chronic phase ( day 90 post infection) at 100 mg/kg, po dosed on alternating days (7 to 15 days post infection) relative to acute phase infection (reference value: […]%); format: functional
# [7] = tested on: Trypanosoma cruzi; assay: (§3) Antitrypanosomal activity against Trypanosoma cruzi Arequipa trypomastigotes infected in BALB/c mouse assessed as reduction in parasitemia level in esophagus measured during acute phase (days 0 to 40 post infection) at 100 mg/kg, po dosed on alternating days (7 to 15 days post infection) by PCR analysis; format: functional, organism-based
# [8] = tested on: Trypanosoma cruzi; assay: Antitrypanosomal activity against Trypanosoma cruzi SN3 epimastigote forms incubated for 72 hrs by hemocytometry; format: functional, organism-based; details: SN3, 72 h
# In short: (§4)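 Epimastigotes grown in MTL medium with 10% inactivated FBS at 28 °C. Compounds were dissolved in DMSO (0.01% v/v) and added at 0.1–100 µM for 72 h. Parasites were counted in a Neubauer chamber. IC50 (50% growth inhibition) was derived by linear regression of Kc values. Values are averages of four determinations.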
# [9] = tested on: Trypanosoma cruzi; assay: as §3, with “level in heart measured during” for “level in esophagus measured during”, “infection) at 50 to 100 mg/kg,” for “infection) at 100 mg/kg,”; format: functional, organism-based; details: dose 50-100 mg/kg
# [10] = tested on: Trypanosoma cruzi; assay: Antitrypanosomal activity against Trypanosoma cruzi Tulahuen epimastigote forms incubated for 72 hrs by hemocytometry; format: functional, organism-based; in short: as §4
# [11] = tested on: Vero; assay: Cytotoxicity in African green monkey Vero cells incubated for 72 hrs; format: cell-based; details: Chlorocebus sabaeus
# [12] = tested on: Trypanosoma cruzi; assay: Antitrypanosomal activity against Trypanosoma cruzi Arequipa epimastigote forms incubated for 72 hrs by hemocytometry; format: functional, organism-based; in short: as §4
# [13] = Inhibition of Trypanosoma cruzi Arequipa Fe-SOD by NBT dye based spectrophotometry; in short: as §2
# [14] = molecular target: T1, Superoxide dismutase [Cu-Zn]; assay: Inhibition of human erythrocyte CuZn-SOD by NBT dye based spectrophotometry; in short: as §2
# [15] = tested on: Trypanosoma cruzi; assay: as §3, with “bone marrow” for “esophagus”; format: functional, organism-based
# [16] = tested on: Trypanosoma cruzi; assay: Antitrypanosomal activity against Trypanosoma cruzi Arequipa trypomastigotes infected in BALB/c mouse assessed as reduction in parasitemia level in lung measured during acute phase (days 0 to 40 post infection) at 100 mg/kg, po dosed on alternating days (7 to 15 days post infection) by PCR analysis; format: functional, organism-based
# [17] = tested on: Trypanosoma cruzi; assay: Antitrypanosomal activity against Trypanosoma cruzi Arequipa trypomastigotes infected in BALB/c mouse assessed as reduction in parasitemia level in heart measured during acute phase (days 0 to 40 post infection) at 100 mg/kg, po dosed on alternating days (7 to 15 days post infection) by PCR analysis; format: functional, organism-based
# [18] = Genotoxicity in Salmonella typhimurium TA1535 at 0.03 to 2.25 ug/plate incubated for 48 hrs in absence of liver S9 fraction by Ames test; format: toxicity; details: salmonella enterica subsp. enterica serovar typhimurium, s9, 48 h; in short: as §1
# [19] = tested on: Trypanosoma cruzi; assay: Antitrypanosomal activity against Trypanosoma cruzi Arequipa trypomastigote froms infected in mouse blood incubated for 24 hrs by Neubauer chamber based assay; format: functional, organism-based
# In short: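 Mouse blood taken at peak parasitemia (day 7) was diluted with uninfected blood to 4×10^6 trypomastigotes/mL, then 1:2 in RPMI 1640. Drugs from DMSO stocks were added at 1, 10, 25, 50 and 100 µM and incubated 24 h at 4–8 °C. Parasites were counted in a Neubauer chamber in triplicate. IC50 was calculated versus control.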
# [20] = tested on: Trypanosoma cruzi; assay: Antitrypanosomal activity against Trypanosoma cruzi infected in African green monkey Vero cells assessed as reduction in infection rate measured up to 10 days by Giemsa staining based hemocytometry; format: functional; details: time day <=10
# In short: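 Vero cells infected with metacyclic forms (10:1) were exposed to one concentration per compound immediately after infection for 12 h at 37 °C, 5% CO2. After washing, cultures were kept 10 days with fresh medium every 48 h. Every 48 h, % infected cells and amastigotes per infected cell (200 Giemsa-stained cells) and medium trypomastigotes (Neubauer) were scored. Means of three experiments.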
# [21] = tested on: Trypanosoma cruzi; assay: as §3, with “adipose tissue” for “esophagus”; format: functional, organism-based
# [22] = Genotoxicity in Salmonella typhimurium TA1535 at 0.03 to 2.25 ug/plate incubated for 48 hrs in presence of liver S9 fraction by Ames test; format: toxicity, subcellular; details: salmonella enterica subsp. enterica serovar typhimurium, s9, 48 h; in short: as §1
# [23] = tested on: Trypanosoma cruzi; assay: Antitrypanosomal activity against Trypanosoma cruzi Arequipa trypomastigotes infected in BALB/c mouse assessed as reduction in splenomegaly by measuring weight percent of spleens […] at 50 mg/kg, po dosed on alternating days (7 to 15 days post infection) by PCR analysis (reference value: 1.603%); format: functional; design: scale not given: the % may be the effect or the level left
# [24] = tested on: Trypanosoma cruzi; assay: Antitrypanosomal activity against Trypanosoma cruzi Tulahuen amastigote forms infected in African green monkey Vero cells incubated for 72 hrs by Giemsa staining based micrscopy; format: functional, organism-based
# In short: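 Vero cells (RPMI, 10% inactivated FBS, 37 °C, 5% CO2) were seeded at 1×10^4/well on coverslips and cultured 2 days. They were infected 24 h with metacyclic forms at 10:1. After washing off free parasites, drugs were added at 0.1–100 µM for 72 h. Slides were methanol-fixed and Giemsa-stained; amastigotes were counted in 200 host cells versus untreated. IC50 was calculated.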
# T1 sequence (P00441 whole entry): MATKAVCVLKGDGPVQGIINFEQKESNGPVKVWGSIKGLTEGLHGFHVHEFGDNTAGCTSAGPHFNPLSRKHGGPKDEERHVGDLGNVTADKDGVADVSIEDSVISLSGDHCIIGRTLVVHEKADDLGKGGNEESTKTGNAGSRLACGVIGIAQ
inhibition [3],IC50 [8] [µM],IC50 [10] [µM],IC50 [12] [µM],IC50 [14] [µM],IC50 [19] [µM],Compound,Activity [1],Activity [2],Spleen weight percent [4] [%],Activity [5],Activity [6] [%],Activity [7],Activity [9],IC50 [11] [µM],IC50 [13] [µM],Activity [15],Activity [16],Activity [17],Activity [18],inhibition (INH) [20] [%],other results
inactive,12.3,0.4,30.7,215,0.3,O=C(CCN1CCN(c2ccc(F)cc2)CC1)c1csc2ccc(F)cc12,Non-Toxic,Non-Toxic,0.825,Active,0,Active,Active,759,16.8,Active,Active,Active,Non-Toxic,54,Activity [21]: Active; Activity [22]: Non-Toxic; Activity [23]: 1.061%; IC50 [24]: 4.9 µM
inactive,10.1,14,51.7,206,13.9,O=C(CCN1CCN(c2ccc(C(F)(F)F)cc2)CC1)c1csc2ccc(F)cc12,Non-Toxic,Non-Toxic,1.041,Active,0,Active,Active,896,102,Active,Active,Active,Non-Toxic,47,Activity [21]: Active; Activity [22]: Non-Toxic; Activity [23]: 1.621%; IC50 [24]: 25.8 µM
